# Legend:
# Format in all cases: functional, cell-based
# MCF7 [1] = experiment: Tested for inhibitory activity against human tumor cell line MCF7, a strain resistant to mitoxantrone of breast carcinoma using sulforhodamine B assay.
# L1210 [2] = experiment: Tested for inhibitory activity against murine cell line […], a strain resistant to doxorubicin using MTT assay.; conditions: Mus musculus
# Outline: (§1)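 Murine L1210 leukaemia cells were tested as a drug-sensitive strain and as a multiple drug-resistant strain that is P-glycoprotein positive. Growth inhibition in both strains was read by MTT assay.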
# OVCAR-3 [3] = experiment: Tested for inhibitory activity against human tumor cell line OVCAR-3, a resistant ovarian carcinoma using sulforhodamine B assay.
# L1210 [4] = experiment: Tested for inhibitory activity against murine cell line […], a strain sensitive to doxorubicin using MTT assay.; conditions: Mus musculus; outline: as §1
# UACC-375 = experiment: Tested for inhibitory activity against human tumor cell line UA375 of melanoma using sulforhodamine B assay.
# WiDr [5] = experiment: Tested for inhibitory activity against a multi drug resistant (MDR) strain of human colon carcinoma WiDr using sulforhodamine B assay (it is MRP positive but non-P-glycoprotein).
# [6] = Tested for inhibitory activity against human tumor cell line A549 (a non small, drug resistant cell line that does not produce P-glycoprotein) of lung carcinoma using sulforhodamine B assay.
# WiDr [7] = experiment: Tested for inhibitory activity against a sensitive strain of human colon carcinoma WiDr using sulforhodamine B assay (it is MRP positive but non-P-glycoprotein).
# MCF7 [8] = experiment: Tested for inhibitory activity against human tumor cell line D40, a strain resistant to doxorubicin of breast carcinoma using sulforhodamine B assay.
# MCF7 [9] = experiment: Tested for inhibitory activity against human tumor cell line MCF7, a strain sensitive to doxorubicin of breast carcinoma using sulforhodamine B assay.
# L1210 [10] = experiment: Tested for inhibitory activity against murine cell line […] leukemia, a strain resistant to doxorubicin using MTT assay.; conditions: Mus musculus; outline: as §1
# L1210 [11] = experiment: Tested for inhibitory activity against murine cell line […] leukemia, a strain sensitive to doxorubicin using MTT assay.; conditions: Mus musculus; outline: as §1
# OVCAR-3 [12] = experiment: Tested for inhibitory activity against human tumor cell line OVCAR-3 a resistant ovarian carcinoma using sulforhodamine B assay.
Structure (SMILES),IC50 (L1210 [2]) [µM],IC50 (OVCAR-3 [3]) [µM],IC50 (L1210 [4]) [µM],IC50 (UACC-375) [µM],IC50 (WiDr [5]) [µM],IC50 [6] [µM],IC50 (WiDr [7]) [µM],IC50 (MCF7 [8]) [µM],IC50 (MCF7 [9]) [µM],IC50 (L1210 [10]) [µM],IC50 (L1210 [11]) [µM],IC50 (OVCAR-3 [12]) [µM],IC50 (MCF7 [1]) [µM]
CN(C)CCN1C(=O)c2c(NC(=O)C(C)(C)C)ccc3cc4c(c(c23)C1=O)CCCC4,1.75,0.656,2.19,8.75,0.8,0.75,0.75,2,0.95,–,–,–,1.3
COc1cccc2c1cc1c3c(cccc32)C(=O)N(CCN(C)C)C1=O,1.56,0.02,0.52,0.52,1.3,0.87,0.9,0.82,0.86,–,–,–,0.9
CN(C)CCN1C(=O)c2cccc3c2c(cc2cccnc23)C1=O,0.026,0.862,0.043,0.309,0.37,0.22,0.195,0.4,0.21,–,–,–,0.32
CN(C)CCN1C(=O)c2c(N)ccc3cc4c(c(c23)C1=O)CCCC4,0.002,0.08,0.011,0.187,0.45,0.013,0.079,0.11,0.12,–,–,–,0.13
CN(C)CCN1C(=O)c2cc3cccnc3c3ccc(N)c(c23)C1=O,0.186,0.466,0.233,0.117,0.21,0.17,0.16,0.31,0.27,–,–,–,0.31
CN(C)CCN1C(=O)c2cccc3c2c(cc2cccc([N+](=O)[O-])c23)C1=O,0.501,0.626,0.751,0.751,2.4,0.95,0.8,0.62,0.36,–,–,–,0.44
CN(C)CCN1C(=O)c2cccc3cc(N)cc(c23)C1=O [AMONAFIDE],–,–,–,–,–,1.1,–,–,–,–,–,–,–
CC(=O)Nc1ccc2cc3c(c4c2c1C(=O)N(CCN(C)C)C4=O)CCCC3,0.036,0.048,0.06,0.132,0.24,0.032,0.031,0.13,0.04,–,–,–,0.04
CN(C)CCN1C(=O)c2cc(NC(=O)C(C)(C)C)cc3cc4c(c(c23)C1=O)CCCC4,1.53,4.27,0.984,4.27,1.5,0.85,1.2,1.3,1.7,–,–,–,1
CC(=O)Nc1ccc2c3c(cc4cccnc42)C(=O)N(CCN(C)C)C(=O)c13,0.127,0.424,0.424,0.212,0.195,0.15,0.13,0.29,0.27,–,–,–,0.27
CN(C)CCN1C(=O)c2cccc3c2c(cc2c([N+](=O)[O-])cccc23)C1=O,0.05,0.05,0.05,0.175,0.175,0.154,0.135,0.17,0.15,–,–,–,0.18
CN(C)CCN1C(=O)c2cc(N)cc3cc4c(c(c23)C1=O)CCCC4,0.026,0.488,0.073,0.61,1.6,0.17,0.23,0.9,0.24,–,–,–,0.32
COc1cccc2c1C(=O)c1c(O)c3c(c(O)c1C2=O)C[C@@](O)(C(=O)CO)C[C@@H]3O[C@H]1C[C@H](N)[C@H](O)[C@H](C)O1 [DOXORUBICIN],–,–,–,–,–,0.022,–,–,–,–,–,–,–
O=C1c2c(O)ccc(O)c2C(=O)c2c(NCCNCCO)ccc(NCCNCCO)c21 [MITOXANTRONE],–,0.006,0.01,–,–,0.003,0.008,–,0.009,–,–,–,–
CN(C)CCN1C(=O)c2cccc3c2c(cc2ncccc23)C1=O,–,–,–,0.617,0.26,0.032,0.11,0.32,0.17,0.367,0.493,0.986,0.23
CN(C)CCN1C(=O)c2cccc3cc4c(c(c23)C1=O)CCCC4,0.008,0.07,0.011,0.223,0.22,0.018,0.13,0.23,0.1,–,–,–,0.15

# Continued, in another order:
IC50 (L1210 [2]) [µM],IC50 (OVCAR-3 [3]) [µM],IC50 (L1210 [4]) [µM],IC50 (UACC-375) [µM],IC50 (WiDr [5]) [µM],IC50 [6] [µM],IC50 (WiDr [7]) [µM],IC50 (MCF7 [8]) [µM],IC50 (MCF7 [9]) [µM],IC50 (L1210 [10]) [µM],IC50 (L1210 [11]) [µM],IC50 (OVCAR-3 [12]) [µM],Structure (SMILES),IC50 (MCF7 [1]) [µM]
0.054,0.541,0.054,1.08,0.525,0.28,0.28,0.59,0.55,–,–,–,CN(C)CCN1C(=O)c2cccc3c2c(cc2c(N)cccc23)C1=O,0.55
0.05,0.068,0.054,0.244,0.46,0.037,0.24,0.29,0.13,–,–,–,CN(C)CCN1C(=O)c2cccc3c2c(cc2cccc(N)c23)C1=O,0.15
0.165,0.564,0.197,0.564,0.42,0.22,0.24,0.5,0.22,–,–,–,CN(C)CCN1C(=O)c2cccc3c2c(cc2ccccc23)C1=O,0.28
0.54,0.675,0.54,0.405,2.3,0.16,0.26,0.675,0.625,–,–,–,CN(C)CCN1C(=O)c2cccc3c2c(cc2cccc(O)c23)C1=O,0.39
0.231,0.385,0.256,0.179,0.38,0.045,0.22,0.286,0.16,–,–,–,CN(C)CCN1C(=O)c2cccc3c2c(cc2cccc(Cl)c23)C1=O,0.15
1.35,0.81,0.81,0.54,0.5,0.42,0.32,0.56,0.625,–,–,–,CN(C)CCN1C(=O)c2cccc3c2c(cc2c(O)cccc23)C1=O,0.34
–,–,–,–,–,0.01,–,–,–,–,–,–,CN(C)CCN1C(=O)c2cccc3cc4ccccc4c(c23)C1=O [AZONAFIDE],–
0.513,0.513,0.769,0.513,0.11,0.022,0.02,0.08,0.06,–,–,–,CN(C)CCN1C(=O)c2cccc3c2c(cc2c(Cl)cccc23)C1=O,0.019
